One data set has as its system Leishmania amazonensis. Put plainly: Antileishmanial activity against Leishmania amazonensis MHOM/BR/77/LTB0016 promastigotes after 24 hrs by cell counting. The class given is functional, organism-based. In short, it runs like this: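 L. amazonensis MHOM/BR/77/LTB0016 promastigotes grown at 25 °C in LIT medium with 10% (v/v) heat-inactivated FCS, harvested in late log phase and set to 4 x 10^6 /mL. Drugs in DMSO (up to 1.6% v/v) at 160 to 5 μg/mL for 24 h. Surviving parasites counted in a Neubauer chamber. Inhibition taken against DMSO and untreated controls. IC50 from linear regression of % inhibition versus log concentration.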

The next data set has as its system Leishmania chagasi. Put plainly: Antileishmanial activity against Leishmania chagasi promastigotes after 24 hrs by cell counting. The class given is functional, organism-based. In a few lines:
(§1)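 Promastigotes given drugs in DMSO (at most 1.6% v/v) over 160 to 5 μg/mL for 24 h. Remaining parasites counted in a Neubauer chamber and % inhibition set against DMSO-only and parasite-only controls. IC50 derived by linear regression of % inhibition against log drug concentration.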

In another data set the test system is Leishmania braziliensis. Briefly: Antileishmanial activity against Leishmania braziliensis promastigotes after 24 hrs by cell counting. The class given is functional, organism-based. In a few lines:
as §1

Data set [1] in a line: Cytotoxicity against macrophages (unknown origin) at 320 ug/ml. Conditions: macrophage. It is filed as cell-based.
Setting [2] is: Leishmania amazonensis, MHOM/BR/77/LTB0016, 24 h.

The record followed here is ChEMBL document CHEMBL2417398, “Synthesis, antileishmanial activity and structure-activity relationship of 1-N-X-phenyl-3-N'-Y-phenyl-benzamidines” (Eur J Med Chem, 2013).

`COc1ccc(/C(=N/c2ccccc2)Nc2cccc(Cl)c2)cc1` returned a logIC50 with Leishmania amazonensis (setting [2]) of 1.11.
The same measure, in the same setting: under `COc1ccc(/C(=N/c2ccccc2)Nc2ccc(F)cc2)cc1` stands 1.43.
On the same count and under the same terms, under `COc1ccc(/C(=N/c2ccccc2)Nc2cccc(F)c2)cc1` stands 1.62.
The same measure, in the same setting: the result for `COc1ccc(/C(=N/c2ccccc2)Nc2ccc(Br)cc2)cc1` reads 1.34; that for `COc1ccc(/C(=N/c2ccccc2)Nc2cccc(OC)c2)cc1`, 1.68; that for `COc1ccc(/C(=N/c2ccccc2)Nc2ccc([N+](=O)[O-])cc2)cc1`, 1.22.
`COc1ccc(/C(=N/c2ccccc2)Nc2cccc([N+](=O)[O-])c2)cc1` gave a logIC50 with Leishmania amazonensis (setting [2]) of 2.59.
Still for that read-out and setting: the result for `COc1ccc(/C(=N/c2ccccc2)Nc2ccc(O)cc2)cc1` reads 2.51; that for `COc1ccc(/C(=N/c2ccccc2)Nc2cccc(O)c2)cc1`, 2.65; that for `COc1ccc(/C(=N/c2ccccc2)Nc2ccc(C)cc2)cc1`, 2.42.
The same measure, in the same setting: the result for `COc1ccc(/C(=N/c2ccccc2)Nc2cccc(C)c2)cc1` reads 2.42; that for `COc1ccc(/C(=N/c2ccccc2)Nc2ccc(S(N)(=O)=O)cc2)cc1`, 1.79.
In the data set with Leishmania amazonensis (setting [2]), `COc1ccc(/C(=N/c2ccccc2)Nc2ccc(Cl)c([N+](=O)[O-])c2)cc1` returned a logIC50 of 1.1.
On to `COc1ccc(/C(=N/c2ccccc2)Nc2ccccc2)cc1` [listing 1 of 2 here], for which the logIC50 is 2.76 in the data set on Leishmania chagasi (Leishmania chagasi, 24 h); 2.05 with Leishmania braziliensis (Leishmania braziliensis, 24 h); 1.9 in the data set with Leishmania amazonensis (setting [2]).
In the same order, the values of `COc1ccc(/N=C(\Nc2ccccc2)c2ccc(OC)cc2)cc1` [listing 1 of 2 here] are 2.04, 1.42 and 1.82.
In the same order, the values of `COc1ccc(/N=C(\Nc2ccc(OC)cc2)c2ccccc2)cc1` [listing 1 of 2 here] are over 3, 2.13 and 1.62.
`COc1cccc(/C(=N/c2ccccc2)Nc2ccccc2)c1`: the logIC50 with Leishmania amazonensis (setting [2]) is 2.56.
Turning to `COc1ccc(/N=C(\Nc2ccccc2)c2ccccc2)cc1`, the logIC50 in the data set on Leishmania amazonensis (setting [2]) is 2.8.
Same read-out and setting: under `COc1ccc(/N=C(\Nc2ccccc2)c2cccc(OC)c2)cc1` stands 2.57.
On to `COc1ccc(/N=C(\Nc2ccccc2)c2ccc(OC)cc2)cc1` [listing 2 of 2 here], for which, in data set [1], the Activity worked out at 15%. The logIC50 in the data set with Leishmania chagasi worked out at 1.95; with Leishmania braziliensis, 1.52; in the data set on Leishmania amazonensis, 2.8.
On to `COc1ccc(/N=C(\Nc2ccc(OC)cc2)c2ccccc2)cc1` [listing 2 of 2 here], for which the Activity in data set [1] amounted to 100%. Further, the logIC50 came to 2.25 with Leishmania chagasi, 2.25 in the data set with Leishmania braziliensis and 2.24 in the data set with Leishmania amazonensis.
Consider `COc1ccc(/N=C(\Nc2ccc(OC)cc2)c2ccc(OC)cc2)cc1`, for which, in the data set with Leishmania amazonensis (setting [2]), the logIC50 is over 3.
Still for that read-out and setting: under `COc1ccc(/N=C(\Nc2ccccc2)c2ccc3c(c2)OCO3)cc1` stands 1.6.
On the same count and under the same terms, the result for `COc1ccc(/C(=N/c2ccccc2)Nc2ccc(Cl)cc2)cc1` reads 1.9.
Turning to `COc1ccc(/C(=N/c2ccccc2)Nc2ccccc2)cc1` [listing 2 of 2 here], the Activity result in data set [1] is “Non-toxic”. The logIC50 with Leishmania chagasi turned out to be 1.91; with Leishmania braziliensis, 1.9; in the data set with Leishmania amazonensis, 1.85.
Compound `N=C(N)c1ccc(OCCCCCOc2ccc(C(=N)N)cc2)cc1` [PENTAMIDINE] came in with an Activity in data set [1] of 100%. The logIC50 in the data set on Leishmania chagasi (Leishmania chagasi, 24 h) was determined as 1.76; with Leishmania braziliensis (Leishmania braziliensis, 24 h) it was 1.36; in the data set with Leishmania amazonensis (setting [2]), 1.05.
